LMPTP inh: LMPTP phosphatase inhibitors, primary screen, biochemical, fluorescence intensity, uHTS; Low molecular weight phosphotyrosine protein phosphatase (Homo sapiens), P24666; recombinant LMPTP-A, OMFP fluorogenic substrate; inhibition, % at 20 µM; actives 0.22% (n = 360,000); AID 651560, 2012;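 active = compounds that cut the enzyme signal by at least half of the control window in the single-dose screen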;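 also: plate controls were DMSO wells with enzyme plus substrate for no effect and substrate without enzyme for full effect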
Target sequence (P24666 whole entry, looked up): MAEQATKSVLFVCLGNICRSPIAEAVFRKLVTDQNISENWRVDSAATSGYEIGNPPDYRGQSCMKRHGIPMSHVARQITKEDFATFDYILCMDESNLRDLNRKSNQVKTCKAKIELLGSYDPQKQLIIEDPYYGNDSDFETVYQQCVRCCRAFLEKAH
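Test system: LMPTP-A phosphatase enzyme; input: 0.625 nM LMPTP-A final; reagent: OMFP substrate, 400 µM final; compound dosing: 20 µM single dose, 3% DMSO; incubation: 50 min dark incubation at room temperature; measured by: endpoint fluorescence intensity from OMFP dephosphorylation; measure: % inhibition relative to no-enzyme and uninhibited control wells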
DNMT1 block: human DNMT1 methyltransferase inhibitors, primary screen, biochemical, molecular beacon, fluorescence, HinP1I cleavage, uHTS | actives 0.83% (n = 360,000) | inhibition (reported as % activation of signal), % at 10 µM | DNA (cytosine-5)-methyltransferase 1 (Homo sapiens), P26358; in the data active = inhibition above about 50%
Rpn11 block: Rpn11 (PSMD14) deubiquitinase inhibitors, primary screen, biochemical, fluorescence polarization, uHTS | human 26S proteasome, Ub4-pepOG fluorescence polarization; 20S core pre-blocked with epoxomicin | inhibition, % at 20 µM | actives 0.59% (n = 360,000);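 active = inhibition at 20 µM, scaled to each plate's controls, above about 33%, limit read from the data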
STEP block: STEP phosphatase inhibitors, primary screen, biochemical, fluorescence intensity, uHTS; Tyrosine-protein phosphatase non-receptor type 5 (Homo sapiens), P54829; recombinant STEP, OMFP fluorogenic substrate; inhibition, % at 20 µM; actives 0.25% (n = 360,000); AID 588621, 2011;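 active = inhibition at 20 µM, scaled per plate between control wells, above about 37%, limit read from the data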;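 also: 0% = DMSO with enzyme and substrate and 100% = substrate only without enzyme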
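Material: STEP (striatal-enriched tyrosine phosphatase) enzyme, cell-free | Medium: 50 mM Bis-Tris pH 6.0 with 2.5 mM DTT and 0.005% Tween 20 | Read-out: Percent inhibition scaled to no-enzyme and uninhibited-enzyme controls, plate-pattern corrected | Signal: Fluorescence read at 480 nm ex / 540 nm em | Times: 20 min reaction, room temperature, in the dark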
SUMO1 PPI mod: modulators of SUMO1 protein-protein interactions, primary screen, biochemical, uHTS; AID 602429, 2012; inhibition, % at 20 µM; actives 0.33% (n = 360,000); Small ubiquitin-related modifier 1 (Homo sapiens), P63165; SUMO1 binding to a labelled peptide, TR-FRET, 1 h; in the data active = inhibition above about 37%
Target sequence (P63165 whole entry, looked up): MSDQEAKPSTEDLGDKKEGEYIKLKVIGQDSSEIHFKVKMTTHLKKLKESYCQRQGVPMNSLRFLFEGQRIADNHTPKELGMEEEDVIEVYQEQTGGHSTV
Scp-1 inhibitor: Scp-1 phosphatase inhibitors, primary screen, biochemical, colorimetric, uHTS; Recombinant Scp1, phosphopeptide, malachite green phosphate absorbance; inhibition, % at 20 µM; actives 0.88% (n = 340,000);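 active = inhibition above about 50% at 20 µM, limit read from the data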;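 also: plate controls were DMSO wells with enzyme for no effect and wells lacking enzyme for full effect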
Target sequence (Q9GZU7 76-261 limits assumed): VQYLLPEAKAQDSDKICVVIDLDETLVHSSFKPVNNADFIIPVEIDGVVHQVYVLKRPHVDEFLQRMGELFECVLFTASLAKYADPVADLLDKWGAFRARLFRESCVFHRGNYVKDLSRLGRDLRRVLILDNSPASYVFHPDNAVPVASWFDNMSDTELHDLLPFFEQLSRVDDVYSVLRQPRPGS
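Test system: SCP-1 phosphatase catalytic domain, residues 76-261; measured by: colorimetric phosphate reagent with accelerator and stabiliser, absorbance at 630 nm; timing: enzyme reaction 45 min at room temperature, colour 5 min, stabilisation 30 min; also added: Phosphorylated 17-residue peptide substrate; compound dosing: one concentration, 20 µM, with 1.0% DMSO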
* = called active by the depositor; i = inactive; x = no result given; + = active, no number; ! = a repeat was not active. Rows were chosen to be rich in hits. Some 2.3% of all compounds tested hit in one or more screens of this group.

SMILES | LMPTP inh | DNMT1 block | Rpn11 block | STEP block | SUMO1 PPI mod | Scp-1 inhibitor
CCc1ccccc1NC(=O)NC1CCCCCCC1 | 0 | 2 | -22 | -2 | -2 | -5
COc1ccc2sc3cccc(NCCN(C)C)c3c(=O)c2c1 | 1 | 56* | 27 | 3 | -45 | x
Cc1ccc2[nH]c3c(=O)n(CC(=O)Nc4ccccc4N4CCN(C)CC4)ncc3c2c1 | 1 | -1 | 0 | 1 | 20 | -4
O=C(NCCN1CCOCC1)C1CCN(S(=O)(=O)N2CCCCC2)CC1 | 0 | 1 | -7 | 0 | 64* | 1
CC1(OC(=O)CCc2ccccc2)C(=O)C=C2C=C(c3ccc(C#N)cc3)N(C3CCCCC3)C=C2C1=O (configuration not stated) | 2 | -4 | -6 | 2 | -10 | 1
CCc1nnc(NC(=O)CSc2ncnc3c2oc2ccccc23)s1 | 1 | -21 | 0 | 0 | 66* | -7
Cc1cc(C)n2nc(SCC(=O)N/N=C/c3ccc(F)cc3)nc2n1 | -2 | 3 | -16 | -4 | 51* | 3
CCCc1nc2sc3c(c2c(=O)[nH]1)CCCC3 | -2 | -1 | 4 | 1 | 0 | -3
N#CC1=C(N)SC(N)=C(C#N)C1c1ccc([N+](=O)[O-])cc1 | 7 | 1 | 57* | 0 | -12 | -4
O=C(COC(=O)c1ccc(F)c(S(=O)(=O)N2CCOCC2)c1)Nc1ccc2[nH]c(=O)[nH]c2c1 | -2 | -1 | -2 | -2 | 61* | -2
COc1cccc(N2CCN(C(=O)c3ccc(CSc4nc5ccncc5[nH]4)cc3)CC2)c1 | 52* | -1 | -5 | -1 | -6 | -12
CCOc1ccc(S(=O)(=O)NCc2ccc3c(c2)OCO3)cc1C(=O)O | -1 | 0 | -12 | 0 | 0 | -10
Cn1cc(Cc2ccc(C(=O)N3CCCCC3)cn2)c2ccccc21 | -1 | -2 | -2 | 5 | -6 | x
Cc1ccc(C(=O)NN2C(=O)C3C(C2=O)C2C=CC3C23CC3)cc1 (configuration not stated) | -1 | 0 | 4 | 0 | 60* | 1
CCCN(CCC)C(=O)CC(c1ccc(F)cc1)c1ccco1 (configuration not stated) | 1 | 12 | 10 | 48* | -3 | -9
COc1ccc(NC(=O)C2CCCCN2S(=O)(=O)c2ccccc2)cc1S(=O)(=O)N1CCOCC1 (configuration not stated) | -1 | 6 | -1 | 2 | 12 | -6
CCOC(=O)C1=C(C)N=c2s/c(=C/c3ccc(OCC(=O)O)cc3)c(=O)n2C1c1ccc(SC)cc1 (configuration not stated) | 48 | 39 | 22 | 85* | 27 | x
CCOc1ccc(S(=O)(=O)N2CCCC(C(=O)NCC3CCCO3)C2)cc1 (configuration not stated) | 1 | 2 | 3 | 2 | 5 | -5
Cc1nc(COC(=O)c2cc(O)c3ccccc3c2O)cs1 | 1 | -12 | 1 | -4 | -19 | 69*
O=C(O)C1Nc2c(O)cc(Cl)c([N+](=O)[O-])c2C2C=CCC12 (configuration not stated) | 91* | 89* | 30 | 97* | 104* | 62*
CC1CCCN(Cc2c(O)ccc3c2O/C(=C\c2ccco2)C3=O)C1 (configuration not stated) | 14 | 61* | -88 | -6 | 2 | 6
CCN(CC)S(=O)(=O)c1ccc(N2CCCC2)c(C(=O)OCC(=O)Nc2cc(C)on2)c1 | 10 | -3 | 1 | 0 | -2 | -9
O=C(Nc1nc2ccc(F)cc2s1)C1CCN(S(=O)(=O)c2cc([N+](=O)[O-])ccc2Cl)CC1 | 3 | 27 | -13 | 2 | 1 | 55*
C=CCc1cccc2cc(C(=O)Nc3ccc(S(=O)(=O)Nc4nnc(CC)s4)cc3)c(=O)oc12 | 1 | 8 | 5 | 91* | 5 | 101*
COc1ccc(Cl)cc1/C=N/NC(=O)c1c(-c2ccccc2)noc1C | 1 | -1 | 2 | -2 | 53* | -2
SMILES | LMPTP inh | DNMT1 block | Rpn11 block | STEP block | SUMO1 PPI mod | Scp-1 inhibitor
Cc1ccc(NC(=O)c2cccc(C(F)(F)F)c2)cc1NC(=O)c1[nH]cnc1C(N)=O | -1 | 7 | -5 | 0 | -5 | -5
Oc1c(N=Nc2nn[nH]n2)ccc2ccccc12 | 9 | 36 | -20 | 3 | 50* | x
O=C(c1ccco1)N1CCc2[nH]nc(-c3ccccc3)c2C1 | -1 | 0 | 0 | 2 | -2 | -7
O=C(OCc1cccc([N+](=O)[O-])c1)c1ccc2ccccc2n1 | 0 | 2 | -1 | -2 | -22 | -6
COc1ccc(N2CCN(C(=S)NCc3ccccc3)CC2)cc1 | -2 | 2 | -1 | 3 | -1 | -4
O=C(Nc1ccc(C(F)(F)F)cc1)c1ccc(NC(=O)C2CCCO2)cc1 (configuration not stated) | 40 | 9 | 94* | 52* | 18 | 33
CN1OC[C@@H]2CN[C@H](c3cccc(Oc4ccccc4)c3)C[C@@H]21 | 0 | 0 | 1 | 0 | -1 | x
Cc1oc(C(C)(C)C)cc1C(N)=O | 0 | 0 | 3 | -3 | -2 | 11
CCc1ccccc1NC(=O)c1ccc2nc(N3CCOCC3)sc2c1 | 0 | -1 | 5 | 0 | -2 | 10
CCN(CC)CCNC(=O)C1(c2ccccc2)CCCCC1 | 14 | -1 | 3 | -2 | 47* | -7
COCCN(C(=O)c1snc(C(N)=O)c1N)C(C(=O)NC1CCCCC1)c1ccc(F)cc1 (configuration not stated) | -1 | -5 | 0 | 2 | 1 | -8
O=S(=O)(NCc1ccccc1)c1ccc(Cl)cc1 | -1 | 2 | 2 | -2 | 3 | -17
O=[N+]([O-])c1cc(-c2ccc(/C=N/n3cnnc3)o2)ccc1Cl | 4 | 0 | -4 | 8 | -37 | 18
CN(C)CCNc1ccc(CO)c2sc3ccc(O)cc3c(=O)c12 | 9 | 41 | 39 | 4 | -43 | 10
Cc1ccc(/C=N/NC(=O)c2c[nH]c3ccccc23)s1 | 2 | 0 | -7 | 2 | -10 | 13

Compound activity from PubChem BioAssay.
